In publication PMC9079187 (ACS nano, 2021):
Where two headings read alike, the source gives them in different places.

What was measured:
[1] = tested on: hippocampus of middle aged humans; conditions: middle aged humans of around 40 years of age; contrast agent; cited from earlier work
[2] = Dynamic light scattering; assay type: physicochemical; conditions: DLS, Malvern Zetasizer Nano; DPBS pH 7.4, 0.05 mM, filtered 0.22 μm
[3] = Zeta potential measurement; assay type: physicochemical; conditions: Malvern Zetasizer Nano; with NPs
[4] = biological target: T1, human claudin-3 (Homo sapiens, UniProt O15551); experiment: Microscale thermophoresis; assay type: binding; conditions: MST; claudin-3 0.4-14000 nM; C1C2-NP fixed at 70 nM; buffer with 0.1% n-Undecyl-β-D-Maltopyranoside; 23°C
T1 sequence (O15551 1-220): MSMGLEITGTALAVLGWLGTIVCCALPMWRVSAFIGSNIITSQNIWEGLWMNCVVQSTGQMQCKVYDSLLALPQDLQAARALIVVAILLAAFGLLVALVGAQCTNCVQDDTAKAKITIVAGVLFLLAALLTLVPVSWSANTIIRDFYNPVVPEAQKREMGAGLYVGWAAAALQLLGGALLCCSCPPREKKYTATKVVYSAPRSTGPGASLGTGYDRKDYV
Method in brief: (§1)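 Microscale thermophoresis on a Monolith instrument. AF647-labelled test NP was held at 70 nM against titrated human claudin-3 (0.4–14000 nM), claudin-4 (0.8–28000 nM) or claudin-9 (0.6–20000 nM). Buffer was 10 mM Tris-HCl pH 8.0, 100 mM NaCl, 4% glycerol and 0.1% n-undecyl-β-D-maltopyranoside. As a non-specific control, detergent was titrated 10 mM–0.7 μM against 1 μM AF647-labelled control NP.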

[5] = biological target: T2, human claudin-4 (Homo sapiens, UniProt O14493); experiment: Microscale thermophoresis; assay type: binding; conditions: MST; buffer with 0.1% n-Undecyl-β-D-Maltopyranoside; 23°C; C1C2-NP fixed at 70 nM, claudin-4 0.8-28000 nM
T2 sequence (O14493 1-209): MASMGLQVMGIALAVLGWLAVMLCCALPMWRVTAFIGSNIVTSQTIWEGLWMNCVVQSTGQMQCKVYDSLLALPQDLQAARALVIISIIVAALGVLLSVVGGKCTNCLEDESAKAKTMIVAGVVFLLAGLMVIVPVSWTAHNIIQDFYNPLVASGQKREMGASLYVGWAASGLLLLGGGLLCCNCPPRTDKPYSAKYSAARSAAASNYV
Method in brief: as §1

[6] = biological target: T3, human claudin-9 (Homo sapiens, UniProt O95484); experiment: Microscale thermophoresis; assay type: binding; conditions: MST; buffer with 0.1% n-Undecyl-β-D-Maltopyranoside; 23°C; C1C2-NP fixed at 70 nM, claudin-9 0.6-20000 nM
T3 sequence (O95484 1-217): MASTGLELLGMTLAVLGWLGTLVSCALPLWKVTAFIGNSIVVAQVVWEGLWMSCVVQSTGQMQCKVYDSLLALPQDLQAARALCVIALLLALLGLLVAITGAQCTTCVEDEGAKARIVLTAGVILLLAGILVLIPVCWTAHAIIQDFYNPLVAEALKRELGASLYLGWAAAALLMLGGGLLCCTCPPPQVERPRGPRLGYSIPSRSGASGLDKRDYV
Method in brief: as §1

[7] = biological target: T4, mouse claudin-1 in bEnd.3 cells (Mus musculus, UniProt O88551); experiment: In vitro fluorescence imaging of NP binding to bEnd.3 cells; assay type: cell-based
T4 sequence (O88551 1-211): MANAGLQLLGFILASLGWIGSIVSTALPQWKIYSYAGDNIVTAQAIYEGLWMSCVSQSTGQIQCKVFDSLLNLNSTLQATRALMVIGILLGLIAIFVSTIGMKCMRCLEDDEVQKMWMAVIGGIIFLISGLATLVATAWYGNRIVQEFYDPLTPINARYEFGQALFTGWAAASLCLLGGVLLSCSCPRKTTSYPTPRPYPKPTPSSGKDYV
Method in brief: (§2)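 bEnd.3 mouse brain endothelial cells were grown in DMEM. For mouse claudin-1, cells were treated with ethanol (50 mM) to induce expression. For human claudin-1, cells were transfected with a pCMV plasmid encoding it. Cells were then incubated with AF-647-labelled targeted NPs for 4 hrs and imaged by fluorescence. Claudin-1 induction was checked by western blot relative to β-actin.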

[8] = biological target: T5, human claudin-1 expressed in bEnd.3 cells (Homo sapiens, UniProt O95832); assay type: cell-based; conditions: plasmid transfection; NP incubation 4 hrs; fluorescence
T5 sequence (O95832 1-211): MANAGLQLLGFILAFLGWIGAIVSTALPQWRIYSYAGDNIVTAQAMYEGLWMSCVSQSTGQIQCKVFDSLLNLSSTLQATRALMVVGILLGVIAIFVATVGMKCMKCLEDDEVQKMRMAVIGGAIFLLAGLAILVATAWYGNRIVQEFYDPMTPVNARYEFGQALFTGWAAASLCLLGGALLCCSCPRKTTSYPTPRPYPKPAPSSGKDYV
Method in brief: as §2

[9] = Biodistribution in peripheral organs by ICP-MS; assay type: in vivo, mouse; conditions: ICP-MS of Gd
Method in brief: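 Male and female C57BL/6J mice, three aged 2 months and three aged 12 months, received 100 μL of 0.5 mM control or targeted Gd-oxide NPs. Transcardial perfusion with ice-cold DPBS followed at 1 hr. Heart, lung, liver, kidneys, spleen, colon and intestine were weighed and digested in HNO3 at 100 °C for 120 minutes. Samples were filtered, diluted and measured for Gd by ICP-MS.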

[10] = biological target: T6, claudin-1 on brain endothelial cells (Mus musculus, UniProt O88551); assay type: in vivo; conditions: corpus callosum and hippocampus, confocal, ~2 hrs post-injection
T6 sequence (O88551 1-211): T4 sequence (O88551 1-211)
Method in brief: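 Male and female C57BL/6J mice, 2 and 12 months old, received 100 μL of 0.5 mM test NP by tail vein, then a 100 μL PBS flush. About 2 h after injection they were perfused with 4% PFA and brains fixed 24 h. Sections were blocked 1 h at RT, stained overnight at 4 °C with rat anti-CD31 (1:250) and rabbit anti-claudin-1 (1:100), then AF488/AF555 secondaries (1:250, 2 h, RT) and DAPI. Confocal imaging used a 40x objective; colocalization was quantified with JACoP on ≥3 random fields per region per mouse.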

[11] = biological target: C1C2-NP (C1C2 peptide conjugated to PEG diacid coated Gd nanoparticles, AF647 labeled); experiment: MST

CNC[C@H](O)[C@@H](O)[C@H](O)[C@H](O)CO.CNC[C@H](O)[C@@H](O)[C@H](O)[C@H](O)CO.O=C([O-])CN(CCN(CC(=O)[O-])CC(=O)O)CCN(CC(=O)O)C(COCc1ccccc1)C(=O)[O-].[Gd+3] (centres unmarked) [MultiHance]
K^trans, hippocampus [1]: ~ 0.001 min^−1

GSQIYMICNQFYTPGGTG [Ocldn207-NP]
Hydrodynamic size [2]: 14.23±0.11 nm | Zeta Potential [3]: 3.65±0.19 mV

QEFYDPLTPINARYE [Cldn146-NP]
Hydrodynamic size [2]: 13.94±0.08 nm | Zeta Potential [3]: 1.62±0.13 mV

SCVSQSTGQIQCKVFDSLLNLNSTLQAT [Cldn53-NP]
Hydrodynamic size [2]: 13.8±0.11 nm | Zeta Potential [3]: 2.24±0.18 mV

SSVSQSTGQIQSKVDSLLNLNSTQATR [C1C2-NP]
Hydrodynamic size [2]: 14.5±0.13 nm | Zeta Potential [3]: 7.81±0.38 mV | binding to human claudin-3 (in words) [4]: does not show any binding | binding to human claudin-4 (in words) [5]: quite weak | binding to human claudin-9 (in words) [6]: quite weak | NP binding to ethanol-exposed bEnd.3 cells ([7]; ethanol (50mM) induced claudin-1, NP incubation 4 hrs): much higher binding | NP binding to control bEnd.3 cells ([7]; normal culture, low claudin-1 expression, AF-647 modified NPs): no binding | NP binding to bEnd.3 cells transfected to express human claudin-1 [8]: High NP binding | accumulation in the kidney ([9]; 1 hr post-injection of 100 μL of 0.5 mM NPs, versus control NPs): increased | accumulation in kidneys, 12-month-old compared to 2-month-old mice ([9]; 1 hr post-injection, three mice per age): higher | colocalization of claudin-1, CD31 and nanoparticles in brain ([10]; 2-month-old mice): not observed | colocalization of claudin-1, CD31 and nanoparticles in brain ([10]; 12-month-old mice): colocalization

recombinant human claudin-1 (from UniProt O95832 1-211) (natural protein)
Kd [11]: 21 µM
